Test results taken from ChEMBL document CHEMBL4138104, “Indole carboxylic acid esters of melampomagnolide B are potent anticancer agents against both hematological and solid tumor cells” (Eur J Med Chem, 2017).
pEC50: −log10 of the molar value.

What was measured:
MDA-MB-231 = assay: Growth inhibition of human MDA-MB-231/ATCC cells incubated for 48 hrs by sulforhodamine B assay; format: functional; conditions: MDA-MB-231, 48 h
In short: (§1)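 NCI-60 screen. Compounds were dosed at five concentrations spanning 10^-4 to 10^-8 M for 48 h at 37 °C. Cells were TCA-fixed, stained with 0.4% SRB and read at 515 nm against time-zero and vehicle controls. GI50 is the concentration giving a 50% reduction in net protein increase.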

Hs-578T = assay: Growth inhibition of human Hs 578T cells incubated for 48 hrs by sulforhodamine B assay; format: functional; in short: as §1
HOP-62 = assay: Growth inhibition of human HOP62 cells incubated for 48 hrs by sulforhodamine B assay; format: functional; conditions: HOP-62, 48 h; in short: as §1
PC-3 = assay: Growth inhibition of human PC3 cells incubated for 48 hrs by sulforhodamine B assay; format: functional; conditions: PC-3, 48 h; in short: as §1
NCI-H522 = assay: Growth inhibition of human NCI-H522 cells incubated for 48 hrs by sulforhodamine B assay; format: functional; conditions: NCI-H522, 48 h; in short: as §1
TK-10 = assay: Growth inhibition of human TK10 cells incubated for 48 hrs by sulforhodamine B assay; format: functional; conditions: TK-10, 48 h
In short: (§2)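 NCI-60 screen run at NCI. Cells grown in RPMI medium with 5% FBS and 2 mM L-glutamine, plated at 5,000–40,000 cells/well, and preincubated 24 h at 37 °C. Time-zero plates were TCA-fixed. Compounds came from DMSO stocks and were tested at five concentrations from 10^-4 to 10^-8 M for 48 h. Cells were then TCA-fixed, stained with 0.4% SRB, and OD read at 515 nm. GI50 is the concentration giving a 50% reduction in net protein increase versus control.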

MDA-MB-435 = assay: Growth inhibition of human MDA-MB-435 cells incubated for 48 hrs by sulforhodamine B assay; format: functional; conditions: MDA-MB-435, 48 h; in short: as §1
DU-145 = assay: Growth inhibition of human DU145 cells incubated for 48 hrs by sulforhodamine B assay; format: functional; conditions: DU-145, 48 h; in short: as §1
SK-MEL-5 = assay: Growth inhibition of human SK-MEL-5 cells incubated for 48 hrs by sulforhodamine B assay; format: functional; conditions: SK-MEL-5, 48 h; in short: as §1
M14 = assay: Growth inhibition of human M14 cells incubated for 48 hrs by sulforhodamine B assay; format: functional; conditions: M14, 48 h; in short: as §1
CAKI-1 = assay: Growth inhibition of human Caki1 cells incubated for 48 hrs by sulforhodamine B assay; format: functional; conditions: CAKI-1, 48 h; in short: as §1
T47D = assay: Growth inhibition of human T47D cells incubated for 48 hrs by sulforhodamine B assay; format: functional; in short: as §2
IGROV-1 = assay: Growth inhibition of human IGROV1 cells incubated for 48 hrs by sulforhodamine B assay; format: functional; conditions: IGROV-1, 48 h; in short: as §1
SR = assay: Growth inhibition of human SR cells incubated for 48 hrs by sulforhodamine B assay; format: functional; in short: as §2
SNB-75 = assay: Growth inhibition of human SNB75 cells incubated for 48 hrs by sulforhodamine B assay; format: functional; conditions: SNB-75, 48 h; in short: as §2
[1] = Potency index, ratio of melampomagnolide-B EC50 to compound EC50 for human M9-ENL1 cells; format: functional
In short: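 M9-ENL1 AML cells, derived by MLL-ENL transduction of human blood cells, were plated at 10^6 cells/mL in alpha-MEM with 5% human plasma, 20% FBS, SCF, IL-3, IL-7 and FLT3 ligand. Exposure was 24 h. Non-apoptotic (Annexin V/7-AAD double-negative) fraction was normalized to vehicle, in triplicate, to give EC50. PTL and MMB were run as reference controls.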

EKVX = assay: Growth inhibition of human EKVX cells incubated for 48 hrs by sulforhodamine B assay; format: functional; in short: as §1
ACHN = assay: Growth inhibition of human ACHN cells incubated for 48 hrs by sulforhodamine B assay; format: functional; in short: as §1
OVCAR-4 = assay: Growth inhibition of human OVCAR4 cells incubated for 48 hrs by sulforhodamine B assay; format: functional; conditions: OVCAR-4, 48 h; in short: as §1
786-0 = assay: Growth inhibition of human 786-0 cells incubated for 48 hrs by sulforhodamine B assay; format: functional; conditions: 786-0, 48 h; in short: as §1
OVCAR-3 = assay: Growth inhibition of human OVCAR3 cells incubated for 48 hrs by sulforhodamine B assay; format: functional; conditions: OVCAR-3, 48 h; in short: as §1
COLO 205 = assay: Growth inhibition of human COLO205 cells incubated for 48 hrs by sulforhodamine B assay; format: functional; conditions: COLO 205, 48 h; in short: as §1
SK-MEL-2 = assay: Growth inhibition of human SK-MEL-2 cells incubated for 48 hrs by sulforhodamine B assay; format: functional; conditions: SK-MEL-2, 48 h; in short: as §1
MDA-MB-468 = assay: Growth inhibition of human MDA-MB-468 cells incubated for 48 hrs by sulforhodamine B assay; format: functional; conditions: MDA-MB-468, 48 h; in short: as §1
BT-549 = assay: Growth inhibition of human BT549 cells incubated for 48 hrs by sulforhodamine B assay; format: functional; conditions: BT-549, 48 h; in short: as §1
[2] = Induction of apoptosis in AML03 cells isolated from acute myelogenous leukemia patient after 24 hrs by annexin V/7-AAD/propidium iodide staining-based flow cytometric method; format: functional, cell-based; conditions: Homo sapiens
In short: (§3)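 Primary AML specimens from consenting patients were Ficoll-separated and some were cryopreserved. Cells were held 1 h in serum-free IMDM with 20% BIT 9500, LDL and beta-mercaptoethanol before drug. Drugs were diluted from DMSO stock into PBS, final DMSO ≤0.5%. Dosing was 0.5–10 μM for 24 h. Annexin V/7-AAD flow cytometry scored double-negative (non-apoptotic) cells, normalized to vehicle, in triplicate, and EC50 came from dose-response curves.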

[3] = Induction of apoptosis in AML04 cells isolated from acute myelogenous leukemia patient after 24 hrs by annexin V/7-AAD/propidium iodide staining-based flow cytometric method; format: functional, cell-based; conditions: Homo sapiens; in short: as §3
[4] = Induction of apoptosis in AML02 cells isolated from acute myelogenous leukemia patient after 24 hrs by annexin V/7-AAD/propidium iodide staining-based flow cytometric method; format: functional, cell-based; conditions: Homo sapiens; in short: as §3
[5] = Induction of apoptosis in AML01 cells isolated from acute myelogenous leukemia patient after 24 hrs by annexin V/7-AAD/propidium iodide staining-based flow cytometric method; format: functional, cell-based; conditions: Homo sapiens, AML01, 24 h; in short: as §3

| Compound | GI50 (MDA-MB-231) [nM] | GI50 (Hs-578T) [nM] | GI50 (HOP-62) [nM] | GI50 (PC-3) [nM] | GI50 (NCI-H522) [nM] | GI50 (TK-10) [nM] | GI50 (MDA-MB-435) [nM] | GI50 (SK-MEL-5) [nM] | GI50 (M14) [nM] | GI50 (CAKI-1) [nM] | GI50 (T47D) [nM] | GI50 (IGROV-1) [nM] | GI50 (SR) [nM] | GI50 (SNB-75) [nM] | Ratio IC50 [1] | GI50 (EKVX) [nM] | GI50 (ACHN) [nM] | GI50 (OVCAR-4) [nM] | GI50 (786-0) [nM] | GI50 (OVCAR-3) [nM] | other results |
| --- | --- | --- | --- | --- | --- | --- | --- | --- | --- | --- | --- | --- | --- | --- | --- | --- | --- | --- | --- | --- | --- |
| C=C1C(=O)O[C@@H]2[C@H]3O[C@]3(C)CC/C=C(/COC(=O)c3cc4ccccc4s3)CC[C@@H]12 | 1970 | 2890 | 1810 | 1830 | 980 | 1550 | 1330 | 1750 | 1750 | 1460 | 1470 | 1760 | 520 | 3520 | 2 - 20 | 1690 | 1500 | 2080 | 1520 | 440 | GI50 (DU-145): 1050 nM; GI50 (COLO 205): 1710 nM; GI50 (SK-MEL-2): 1750 nM; GI50 (MDA-MB-468): 1630 nM |
| C=C1C(=O)O[C@@H]2[C@H]3O[C@]3(C)CC/C=C(/COC(=O)c3cc4cc(F)ccc4[nH]3)CC[C@@H]12 | 1590 | 2950 | 2920 | 1700 | 1650 | 1830 | 1500 | 1850 | 1890 | 1200 | 1560 | 1440 | 2030 | 11100 | 2 - 20 | 1580 | 1460 | 1670 | 1780 | 1200 | GI50 (DU-145): 1670 nM; GI50 (COLO 205): 1640 nM; GI50 (SK-MEL-2): 1950 nM; GI50 (MDA-MB-468): 1860 nM |
| C=C1C(=O)O[C@@H]2[C@H]3O[C@]3(C)CC/C=C(/COC(=O)c3cn(C)c4ccccc34)CC[C@@H]12 | 1050 | 2390 | 1810 | 1470 | 390 | 1100 | 1350 | 1420 | 1410 | – | 1190 | 690 | 340 | 1090 | 2 - 20 | 960 | 820 | 1140 | 1460 | 380 | GI50 (DU-145): 1010 nM; GI50 (BT-549): 510 nM; GI50 (COLO 205): 1240 nM; GI50 (SK-MEL-2): 1380 nM; GI50 (MDA-MB-468): 440 nM |
| C=C1C(=O)O[C@@H]2C3O[C@]3(C)CC/C=C(\C)CC[C@@H]12 (stereo partly drawn) | – | – | 49000 | – | 5470 | – | – | – | – | 9350 | – | 21100 | – | 48400 | – | 17300 | – | 21500 | – | 17400 | pEC50 [2]: 5.72; pEC50 [3]: 4.89; pEC50 [4]: 5.20; pEC50 [5]: 5.28 |
| C=C1C(=O)O[C@@H]2[C@H]3O[C@]3(C)CC/C=C(/COC(=O)c3cc4cc(Cl)ccc4[nH]3)CC[C@@H]12 | 1320 | 2250 | 2220 | 2420 | 1590 | 1750 | 1240 | 1910 | 1470 | 1190 | 1340 | 1380 | 770 | 570 | 2 - 20 | 1400 | 1350 | 1330 | 1510 | 1250 | GI50 (BT-549): 1310 nM; GI50 (COLO 205): 1720 nM; GI50 (SK-MEL-2): 1730 nM; GI50 (MDA-MB-468): 1890 nM |
